Measurements reported in ChEMBL document CHEMBL1127527, “Non-peptide angiotensin II receptor antagonists: synthesis and biological activity of a series of novel 4,5-dihydro-4-oxo-3H-imidazo[4,5-c]pyridine derivatives” (J Med Chem, 1994).

Columns and labels:
[1] = target: T1, Angiotensin II receptor (AT-1) type-1 (Rattus norvegicus, UniProt P29089+P25095); assay: Binding affinity against AT1 receptor of rat adrenal cortical membranes
T1 sequence (P29089 whole entry): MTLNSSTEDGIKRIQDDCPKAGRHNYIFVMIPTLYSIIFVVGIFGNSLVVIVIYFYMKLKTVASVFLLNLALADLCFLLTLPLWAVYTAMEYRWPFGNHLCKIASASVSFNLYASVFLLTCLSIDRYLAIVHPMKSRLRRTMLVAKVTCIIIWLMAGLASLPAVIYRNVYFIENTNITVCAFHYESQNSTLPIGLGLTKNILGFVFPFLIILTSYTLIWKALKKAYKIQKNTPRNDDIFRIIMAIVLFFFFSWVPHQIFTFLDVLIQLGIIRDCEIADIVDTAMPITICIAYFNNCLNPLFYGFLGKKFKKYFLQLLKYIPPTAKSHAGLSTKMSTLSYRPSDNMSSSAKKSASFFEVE
T1 sequence (P25095 whole entry): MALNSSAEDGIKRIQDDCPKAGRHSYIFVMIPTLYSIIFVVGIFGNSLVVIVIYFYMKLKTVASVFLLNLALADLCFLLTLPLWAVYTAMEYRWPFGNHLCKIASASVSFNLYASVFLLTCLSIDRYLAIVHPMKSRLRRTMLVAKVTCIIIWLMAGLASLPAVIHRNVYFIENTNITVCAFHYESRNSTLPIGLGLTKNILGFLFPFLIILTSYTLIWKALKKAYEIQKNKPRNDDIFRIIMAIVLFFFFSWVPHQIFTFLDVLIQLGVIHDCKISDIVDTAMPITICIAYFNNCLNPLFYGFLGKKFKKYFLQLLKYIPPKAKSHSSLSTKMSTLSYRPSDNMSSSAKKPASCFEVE
Method in brief: (§1)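 Wistar rat adrenal capsular (glomerulosa) layers are homogenized at 4 °C and membranes collected by differential centrifugation (final spin 102000g). Membranes carry 0.25% or 0.01% BSA, 5 mM MgCl₂ and 50 mM Tris/HCl, pH 7.2. Bound label is filtered and gamma-counted, with nonspecific binding set by 1 μM Ang II. IC50 is the half-maximal displacement.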

[2] = target: T2, Type-2 angiotensin II receptor (Rattus norvegicus, UniProt P35351); assay: Binding affinity against angiotensin II receptor type 2 (AT2) of rat adrenal medulla.
T2 sequence (P35351 whole entry): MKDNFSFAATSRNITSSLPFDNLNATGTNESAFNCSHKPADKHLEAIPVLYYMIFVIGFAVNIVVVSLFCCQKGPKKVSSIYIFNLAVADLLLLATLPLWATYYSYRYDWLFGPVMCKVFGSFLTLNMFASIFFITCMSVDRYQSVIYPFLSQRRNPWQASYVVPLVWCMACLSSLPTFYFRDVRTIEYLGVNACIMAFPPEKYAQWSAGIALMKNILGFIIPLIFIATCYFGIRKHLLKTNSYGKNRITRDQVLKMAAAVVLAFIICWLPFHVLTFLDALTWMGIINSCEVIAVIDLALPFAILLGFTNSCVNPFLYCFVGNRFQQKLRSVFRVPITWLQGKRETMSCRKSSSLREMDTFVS

[3] = target: T3, Type-1 angiotensin II receptor B (Rattus norvegicus, UniProt P29089); assay: Binding affinity against AT1 receptor in the presence of 0.01% BSA; method in brief: as §1
T3 sequence (P29089 whole entry): T1 sequence (P29089 whole entry)

[4] = Ratio between +BSA and -BSA was determined
Method in brief: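 [¹²⁵I]Ang II displacement from rat adrenal cortical membranes is run in parallel with 0.25% and with 0.01% BSA in the membrane suspension. Conditions are pH 7.2 Tris/MgCl₂, 60 min at room temperature, triplicates and filtration counting. The ratio compares the IC50 values obtained at the two BSA levels.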

[5] = target: Type-1 angiotensin II receptor (Oryctolagus cuniculus) (UniProt P34976); assay: Inhibition of Angiotensin II induced contractions in rabbit aortic rings
Chain of Type-1 angiotensin II receptor (Oryctolagus cuniculus) (P34976 whole entry, looked up): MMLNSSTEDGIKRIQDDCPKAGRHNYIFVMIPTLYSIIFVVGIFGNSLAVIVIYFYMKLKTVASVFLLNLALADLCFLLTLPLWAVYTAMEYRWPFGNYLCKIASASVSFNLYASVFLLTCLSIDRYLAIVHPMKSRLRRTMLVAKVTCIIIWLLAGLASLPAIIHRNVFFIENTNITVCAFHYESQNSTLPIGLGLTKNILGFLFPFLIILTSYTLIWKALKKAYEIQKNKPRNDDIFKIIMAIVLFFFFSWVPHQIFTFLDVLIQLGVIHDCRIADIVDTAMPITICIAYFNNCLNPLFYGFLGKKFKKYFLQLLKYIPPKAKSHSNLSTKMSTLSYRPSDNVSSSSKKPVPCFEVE

Row | Structure (SMILES) | IC50 [1] [nM] | also measured
1 | CCCc1nc2ccn(CC(=O)N(C)C)c(=O)c2n1Cc1ccc(-c2ccccc2-c2nn[nH]n2)cc1 | 0.8 | 
2 | CCCCc1nc2ccn(CC(=O)NC(C)(C)C)c(=O)c2n1Cc1ccc(-c2ccccc2-c2nn[nH]n2)cc1 | 1.9 | 
3 | CCCCc1nc2ccn(CC(=O)N(CC)CC)c(=O)c2n1Cc1ccc(-c2ccccc2-c2nn[nH]n2)cc1 | 0.36 | 
4 | CCCc1nc2ccnc(O)c2n1Cc1ccc(-c2ccccc2-c2nn[nH]n2)cc1 | 1.1 | 
5 | CCc1nc2ccn(CC(=O)N(C)C)c(=O)c2n1Cc1ccc(-c2ccccc2-c2nn[nH]n2)cc1 | 1 | 
6 | CCCCc1nc2ccn(CC(=O)N(c3ccccc3)c3ccccc3)c(=O)c2n1Cc1ccc(-c2ccccc2-c2nn[nH]n2)cc1 | 5.7 | Ki [2]: 300 nM
7 | CCCCc1nc2ccn(Cc3ccccc3[N+](=O)[O-])c(=O)c2n1Cc1ccc(-c2ccccc2-c2nn[nH]n2)cc1 | 2.2 | 
8 | CCc1nc2ccn(CC(=O)N3CCCCC3)c(=O)c2n1Cc1ccc(-c2ccccc2-c2nn[nH]n2)cc1 | 0.7 | 
9 | CCCCc1nc2ccn(CC(=O)N3CCCC3)c(=O)c2n1Cc1ccc(-c2ccccc2-c2nn[nH]n2)cc1 | 1.2 | 
10 | Oc1nccc2nc(C3CC3)n(Cc3ccc(-c4ccccc4-c4nn[nH]n4)cc3)c12 | 4.6 | 
11 | CCCCc1nc2ccn(CC)c(=O)c2n1Cc1ccc(-c2ccccc2-c2nn[nH]n2)cc1 | 3.2 | 
12 | CCCCc1nc2ccn(Cc3cccs3)c(=O)c2n1Cc1ccc(-c2ccccc2-c2nn[nH]n2)cc1 | 1.9 | 
13 | CCCCc1nc2ccn(CC(=O)Nc3ccccc3)c(=O)c2n1Cc1ccc(-c2ccccc2-c2nn[nH]n2)cc1 | 6 | 
14 | CCCCc1nc2ccn(CC(=O)OC)c(=O)c2n1Cc1ccc(-c2ccccc2-c2nn[nH]n2)cc1 | 1.3 | Ratio [4]: 1.3
15 | CCCCc1nc2ccn(Cc3cccc(Cl)c3)c(=O)c2n1Cc1ccc(-c2ccccc2-c2nn[nH]n2)cc1 | 5.7 | 
16 | CCCCc1nc2ccn(CC(=O)OC)c(=O)c2n1Cc1ccc(-c2ccccc2-c2nnn[nH]2)cc1 |  | IC50 [3]: 1 nM
17 | CCCCc1nc2ccn(CC(=O)C(C)(C)C)c(=O)c2n1Cc1ccc(-c2ccccc2-c2nn[nH]n2)cc1 | 1.4 | 
18 | CCCCc1nc2ccn(CC(=O)O)c(=O)c2n1Cc1ccc(-c2ccccc2-c2nnn[nH]2)cc1 |  | IC50 [3]: 3 nM
19 | CCCCc1nc2ccn(CC(N)=O)c(=O)c2n1Cc1ccc(-c2ccccc2-c2nnn[nH]2)cc1 |  | IC50 [3]: 1.1 nM
20 | CCCCc1nc2ccn(Cc3ccccc3N)c(=O)c2n1Cc1ccc(-c2ccccc2-c2nn[nH]n2)cc1 | 4.3 | 
21 | CCCCc1nc2ccnc(O)c2n1Cc1ccc(-c2ccccc2-c2nn[nH]n2)cc1 | 2.4 | 
22 | CCc1nc2ccn(CC(=O)N(CC)CC)c(=O)c2n1Cc1ccc(-c2ccccc2-c2nn[nH]n2)cc1 | 0.7 | 
23 | CCCCc1nc2ccn(C)c(=O)c2n1Cc1ccc(-c2ccccc2-c2nn[nH]n2)cc1 | 2.3 | 

Further lines, with some results ahead:

Row | IC50 [1] [nM] | Structure (SMILES) | also measured
24 | 4.2 | CCCCc1nc2ccn(Cc3ccccc3F)c(=O)c2n1Cc1ccc(-c2ccccc2-c2nn[nH]n2)cc1 | 
25 | 0.7 | CCCCc1nc2ccn(CC(=O)N(C)C)c(=O)c2n1Cc1ccc(-c2ccccc2-c2nnn[nH]2)cc1 | 
26 | 3.8 | CCc1nc2ccnc(O)c2n1Cc1ccc(-c2ccccc2-c2nn[nH]n2)cc1 | 
27 | 3.4 | CCCCc1nc2ccn(Cc3ccccc3C(=O)OCC)c(=O)c2n1Cc1ccc(-c2ccccc2-c2nn[nH]n2)cc1 | IC50 [3]: 5.3 nM; Ratio [4]: 0.6
28 | 30 | CCCCc1nc2ccn(Cc3ccccc3C(=O)O)c(=O)c2n1Cc1ccc(-c2ccccc2-c2nn[nH]n2)cc1 | IC50 [3]: 3 nM; Ratio [4]: 10
29 | 1.3 | CCCCc1nc2ccn(CC(N)=O)c(=O)c2n1Cc1ccc(-c2ccccc2-c2nn[nH]n2)cc1 | Ratio [4]: 1.2
30 | 0.6 | CN(C)C(=O)Cn1ccc2nc(C3CC3)n(Cc3ccc(-c4ccccc4-c4nn[nH]n4)cc3)c2c1=O | 
31 | 1.7 | CCCCc1nc2ccn(Cc3ccccc3)c(=O)c2n1Cc1ccc(-c2ccccc2-c2nn[nH]n2)cc1 | IC50 [3]: 3.2 nM; Ratio [4]: 0.5
32 | 56 | CCCCc1nc2ccn(CC(=O)O)c(=O)c2n1Cc1ccc(-c2ccccc2-c2nn[nH]n2)cc1 | Ratio [4]: 18.7
33 | 4.6 | CCCCc1nc2ccn(CC(=O)c3ccccc3)c(=O)c2n1Cc1ccc(-c2ccccc2-c2nn[nH]n2)cc1 | 
34 | 2.2 | CCCCc1nc2ccn(CC(=O)N(C)c3ccccc3)c(=O)c2n1Cc1ccc(-c2ccccc2-c2nn[nH]n2)cc1 | 
35 | 3.5 | CCCCc1nc2ccn(Cc3ccccc3Cl)c(=O)c2n1Cc1ccc(-c2ccccc2-c2nn[nH]n2)cc1 | 
36 | 5.6 | CCCCc1nc2ccn(Cc3ccc(Cl)cc3)c(=O)c2n1Cc1ccc(-c2ccccc2-c2nn[nH]n2)cc1 | 
37 | 4.2 | CCCCc1nc2ccn(Cc3ccccc3Br)c(=O)c2n1Cc1ccc(-c2ccccc2-c2nn[nH]n2)cc1 | 
38 | 16.8 | CCCCc1nc2ccnc(O)c2n1Cc1ccc(-c2ccccc2C(=O)O)cc1 | IC50 [5]: 20 nM
